# Only some compounds are listed: those with a hit (about 1.7% of all), similar ones and a draw of the others.
# Scp1 inh: Scp-1 phosphatase inhibitors, primary screen, biochemical, colorimetric, uHTS | 0.88% of 340,000 active | inhibition, % at 20 µM | AID 493091, 2011 | Recombinant Scp1, phosphopeptide, malachite green phosphate absorbance | Carboxy-terminal domain RNA polymerase II polypeptide A small phosphatase 1 (Homo …;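 active means inhibition above about 50% at 20 µM, limit read from the data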;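 further: plate controls were DMSO wells with enzyme for no effect and wells lacking enzyme for full effect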
# Target sequence (Q9GZU7 76-261 limits assumed): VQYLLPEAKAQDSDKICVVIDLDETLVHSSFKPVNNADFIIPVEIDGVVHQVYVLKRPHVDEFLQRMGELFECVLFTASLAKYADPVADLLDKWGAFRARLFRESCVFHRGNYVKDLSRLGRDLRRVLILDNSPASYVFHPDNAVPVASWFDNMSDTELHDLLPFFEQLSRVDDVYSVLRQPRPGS
#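 Test system: SCP-1 phosphatase catalytic domain, residues 76-261 | Compound dosing: One concentration, 20 µM, with 1.0% DMSO | Schedule: 45 min room-temperature reaction, 5 min colour, 30 min stabiliser | Detection: Absorbance at 630 nm | Read-out basis: % inhibition of SCP-1 phosphate liberation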
# STEP inh: STEP phosphatase inhibitors, primary screen, biochemical, fluorescence intensity, uHTS. Tyrosine-protein phosphatase non-receptor type 5 (Homo sapiens), P54829. recombinant STEP, OMFP fluorogenic substrate. inhibition, % at 20 µM. 0.25% of 360,000 active;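 active means inhibition at 20 µM, scaled per plate between control wells, above about 37%, limit read from the data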;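 further: 0% = DMSO with enzyme and substrate and 100% = substrate only without enzyme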
#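 Material: STEP (striatal-enriched tyrosine phosphatase) enzyme, cell-free | Medium: 50 mM Bis-Tris pH 6.0 with 2.5 mM DTT and 0.005% Tween 20 | Read-out: Percent inhibition scaled to no-enzyme and uninhibited-enzyme controls, plate-pattern corrected | Signal: Fluorescence read at 480 nm ex / 540 nm em | Times: 20 min reaction, room temperature, in the dark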
# DNMT1 inh: human DNMT1 methyltransferase inhibitors, primary screen, biochemical, molecular beacon, fluorescence, HinP1I cleavage, uHTS | DNA (cytosine-5)-methyltransferase 1 (Homo sapiens), P26358 | inhibition (reported as % activation of signal), % at 10 µM | 0.83% of 360,000 active; in the data active means inhibition above about 50%
# LMPTP inh: LMPTP phosphatase inhibitors, primary screen, biochemical, fluorescence intensity, uHTS; recombinant LMPTP-A, OMFP fluorogenic substrate; inhibition, % at 20 µM; 0.22% of 360,000 active;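 active means compounds that cut the enzyme signal by at least half of the control window in the single-dose screen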;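 further: plate controls were DMSO wells with enzyme plus substrate for no effect and substrate without enzyme for full effect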
# Target sequence (P24666 whole entry, looked up): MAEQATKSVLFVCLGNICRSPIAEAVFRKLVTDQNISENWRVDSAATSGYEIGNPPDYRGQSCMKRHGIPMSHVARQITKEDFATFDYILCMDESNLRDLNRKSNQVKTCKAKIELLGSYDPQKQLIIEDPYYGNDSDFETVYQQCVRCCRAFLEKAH
#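 Buffer or medium: Bis-Tris pH 6.0, DTT, detergent; Assay system: LMPTP-A enzyme; Quantity: 0.625 nM enzyme; Detection: endpoint fluorescence intensity; Times: 50 min dark incubation at room temperature; Controls: substrate-only low control, DMSO enzyme-plus-substrate high control; Doses: single 20 µM dose; Read-out: percent inhibition versus substrate-only and uninhibited controls; Reagent: 400 µM OMFP.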
# SUMO1 PPI mod: modulators of SUMO1 protein-protein interactions, primary screen, biochemical, uHTS; Small ubiquitin-related modifier 1 (Homo sapiens), P63165; SUMO1 binding to a labelled peptide, TR-FRET, 1 h; inhibition, % at 20 µM; 0.33% of 360,000 active; in the data active means inhibition above about 37%
# Target sequence (P63165 whole entry, looked up): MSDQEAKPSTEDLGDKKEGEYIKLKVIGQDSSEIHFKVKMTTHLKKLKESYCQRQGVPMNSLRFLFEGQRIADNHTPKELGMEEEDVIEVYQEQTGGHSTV
# Scp1 confirm: Scp-1 phosphatase inhibitors, retest, confirmation, biochemical, colorimetric, single concentration | AID 540281, 2011 | recombinant SCP-1 catalytic domain, phosphate release, malachite green absorbance | inhibition, % at 20 µM | shares compounds with Scp1 inh | 61% of 2,500 active;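 further: plate controls were DMSO with enzyme for no effect and buffer wells lacking enzyme for full effect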
# Scp-1 MG ctr: colorimetric readout interference by compounds, confirmation, artefact control for Scp-1 inhibitor project, biochemical, single concentration | Colorimetric interference counterscreen, malachite green absorbance 630 nm | AID 540313, 2011 | apparent inhibition (interference), % at 20 µM | 2,500 tested, under 10 active | shares compounds with Scp1 inh;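 further: compounds added after enzyme reaction finished so only phosphate colour detection is probed; plate controls were DMSO wells with completed Scp-1 reaction for no effect and substrate wells lacking enzyme for full effect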
# Scp-1 Tm shift: Scp-1 binding by thermal shift, confirmation, orthogonal assay for Scp-1 inhibitor project, biophysical, differential scanning fluorimetry; shares compounds with Scp1 inh; Recombinant SCP1, Sypro Orange thermal shift Tm; thermal shift relative to vanadate control, % at 40 µM; 25% of 1,500 active;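 active means substances whose mean melting-temperature shift, as a percentage of the reference inhibitor's shift, reaches about 5.3%, limit read from the data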;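 further: 0% = Tm of DMSO wells and 100% = Tm with sodium orthovanadate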
# * hit, by the source's call; . = no result shown.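 How the source made its calls, unless noted: active means inhibition of at least 30% at 20 µM; inactive means the rest.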
SMILES,Scp1 inh,STEP inh,DNMT1 inh,LMPTP inh,SUMO1 PPI mod,Scp1 confirm,Scp-1 MG ctr,others
COc1ccc(C(=O)Oc2ccc(/C=N/NC(=O)c3ccccc3OC)cc2[N+](=O)[O-])cc1,1,0,17,1,-4,.,.,
CC1(C)NC(=O)N(CCCCOc2cccc(C(F)(F)F)c2)C1=O,-4,1,-6,-2,1,-4,-8,
Cc1ccc(NC(=O)c2cccc(NC(=O)/C=C/c3ccco3)c2)cc1C,-14,-1,8,3,-1,.,.,
N=c1nc2n(cc1F)C1OC(CO)C(O)C1O2 (configuration not stated),72*,-2,-1,1,2,-1,-7,
COc1ccc2[nH]c(=O)c(CN(C(=O)c3ccco3)C(C)C)cc2c1,60*,-2,7,-1,4,4,-11,
CC(C)NC(=O)Nc1ccc2c(c1)C(=O)N([C@H](C)CO)C[C@H](C)[C@@H](CN(C)C(=O)NC(C)C)O2,56*,1,-3,0,3,19,1,
Cc1c(C(=O)O)cccc1-n1c(C)cc(C=O)c1C,56*,6,46,0,-2,44*,-14,Scp-1 Tm shift=-5
O=C(/C=C/c1cccc([N+](=O)[O-])c1)c1cccs1,-10,-2,2,1,-12,.,.,
COc1ccc2[nH]cc(/C=C/c3cc[n+](C)cc3)c2c1,58*,-2,-6,4,-60,-21,-18,
C/C(=N\NC(=O)c1ccc(NS(=O)(=O)c2cccs2)cc1)c1ccc(C(C)(C)C)cc1,-1,-2,4,0,5,.,.,
CC(C)CC1Nc2ccc(C(=O)NCc3ccc4c(c3)OCO4)cc2NC1=O (configuration not stated),-10,0,-1,1,-5,-5,-2,
N#C/C(=C\c1c(N(Cc2ccccc2)Cc2ccccc2)nc2ccccn2c1=O)C(N)=O,56*,2,-3,1,-20,-13,-9,
O=C(N/N=C/C(Cl)=C/c1ccccc1)c1ccc2c(c1)OCO2,101*,38,8,56*,2,53*,-18,Scp-1 Tm shift=-15
CN1Cc2sc(NC(=S)NC(=O)c3ccccc3)c(C#N)c2CC1(C)C,3,.,.,.,.,.,.,
CS(=O)(=O)N(CC(=O)N1CCCCCC1)c1ccc(Cl)cc1,59*,0,-5,-3,1,0,-5,
CC[C@H]1C=C[C@@H](C(C(=O)OC)C(=O)OC)CN1C(C)=O,-5,0,4,-2,2,.,.,
CC1(C)Cc2c(sc(NC(=O)C(C)(C)C)c2C#N)C(C)(C)N1,3,1,-1,0,-2,.,.,
CCNc1nc(NCC)n2c(SCC(=O)Nc3ccc(C)c(C)c3)nnc2n1,30,1,13,0,11,.,.,
CN(O)/C=C1\C(=O)Nc2ccccc21,65*,1,-2,0,-8,0,-7,
COc1ccc(-n2nnnc2C(c2cc3ccccc3o2)N2CCN(C/C=C/c3ccccc3)CC2)cc1 (configuration not stated),.,3,-9,4,-1,.,.,
Cc1cc2nc(-c3ccc(F)cc3)c(CC(C)(C)C)n2c(C)c1Br,.,-1,15,2,1,.,.,
Fc1ccc(Oc2ccnc(Cl)n2)c(Cl)c1,51*,.,.,.,.,-6,-9,
N/C(=N\OC(=O)c1ccc(Br)cc1)c1cccc([N+](=O)[O-])c1,65*,2,10,0,-21,62*,-19,Scp-1 Tm shift=1
Cc1ccc(CNC(=O)c2cc(=O)c3cc(C)ccc3o2)cc1,61*,24,2,29,12,20,-15,
CCSc1nnc(NC(=O)C2CCCCC2)s1,-1,-4,1,-1,-2,.,.,
SMILES,Scp1 inh,STEP inh,DNMT1 inh,LMPTP inh,SUMO1 PPI mod,Scp1 confirm,Scp-1 MG ctr,others
Cc1ccc(S(=O)(=O)CCC(=O)OCC(=O)N2CCc3ccccc32)cc1,60*,-1,0,0,6,-9,-10,
COCCn1c(Cc2ccccc2)nnc1SC(C)C(=O)NC1CC1 (configuration not stated),-6,-3,1,-2,3,.,.,
COc1cccc(CC(NC(C)=O)C(=O)NC2CCN(c3nc(C)cc(C)c3C#N)CC2)c1OC (configuration not stated),8,-4,-5,0,-1,.,.,
CCOC(=O)N1CCN(S(=O)(=O)c2ccc3[nH]cc(C(=O)O)c(=O)c3c2)CC1,8,8,14,-2,22,.,.,
O=C(Nc1ccccc1)C1CCCN(C(=O)c2ccc(F)cc2)C1 (configuration not stated),-5,1,3,0,6,.,.,
CCOc1ccccc1CN1CCN(CCCc2ccccc2)CC1CCO (configuration not stated),-8,-3,-18,1,7,.,.,
Cc1ccccc1C(C)(O)c1cnc(C)n1Cc1ccccc1 (configuration not stated),.,1,1,-1,4,.,.,
N=C1/C(=C\c2ccc(Br)o2)C(=O)N=C2SC(CC(=O)N3CCOCC3)=NN12,78*,4,47,2,28,36*,-18,Scp-1 Tm shift=6.8*
Cc1ccccc1/C=C/c1cc[n+](C)cc1,58*,2,1,-1,-16,-12,-20,
Cc1ccccc1NC(=O)C1c2cccc[n+]2CC(=O)N1c1c(C)cccc1C (configuration not stated),89*,3,-14,-1,-2,91*,-9,Scp-1 Tm shift=0
N#C/C(N=Nc1ccccc1O)=N\Nc1ccccc1O,-6,11,-31,9,20,.,.,
C[C@@H]1CN([C@H](C)CO)C(=O)CCCn2nncc2CO[C@H]1CN(C)S(=O)(=O)c1ccc(F)cc1,.,0,4,-1,0,.,.,
C/C(N)=C(/C#N)C(=O)CSc1nnc(Nc2cccc(C)c2)s1,64*,3,23,8,10,74*,-5,Scp-1 Tm shift=-2
CC(=C/C(=O)O)/C=C/c1ccc(Cl)o1,61*,9,106*,-1,2,54*,-15,Scp-1 Tm shift=1
Cc1ccc(C(C)NC(=O)C2CCCC2)cc1C (configuration not stated),-1,2,-4,-2,2,.,.,

# Compound activity from PubChem BioAssay.
